# Article PMC3174055 (Biochemical Journal, 2011)
# Where “and” joins values, the source holds several entries; their conditions need not be identical. Equal entries are not always repeated.
# Assays:
# [1] = Plasma pharmacokinetics in mice; format: in vivo, CD-1 mice; conditions: male, CD-1, mouse, ip, 10 mg/kg
# [2] = test system: U87MG xenograft; experiment: U87MG tumour xenograft efficacy and toxicity; format: in vivo, Rag1−/− or NIH-III mice; conditions: QD×14, BEZ-235 15 mg/kg, A66 100 mg/kg
# Outline: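 U87MG cells (5×10^6, s.c. in PBS) in SPF Rag1−/− or NIH-III mice; treatment started at tumours of about 7 mm. Daily i.p. dosing for 14 days (10 ml/kg, free base). Test compound in 20% hydroxypropyl-β-cyclodextrin; reference inhibitor in 10% ethanol; controls given vehicle. Caliper volume (L×w²)×π/6; daily body weight and toxicity checks; mice killed at >20% weight loss.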
# [3] = test system: SK-OV-3 xenograft; experiment: SK-OV-3 tumour xenograft efficacy and toxicity; format: in vivo, Rag1−/− or NIH-III mice; conditions: QD×21, BEZ-235 15 mg/kg, A66 100 mg/kg
# Outline: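 SPF Rag1−/− or NIH-III mice, 5×10^6 SK-OV-3 cells s.c. in PBS; dosing began at about 7 mm tumours. I.p., 10 ml/kg. Test compound (20% hydroxypropyl-β-cyclodextrin): 100 mg/kg QD×21 or 75 mg/kg BID×16, injections ≥~8 h apart. Reference inhibitor (10% ethanol): 15 mg/kg QD×21. Vehicle controls; 7–8 mice/group. Caliper volume (L×w²)×π/6; daily body weight; final-day TGI; ANOVA-Bonferroni.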
# [4] = test system: HCT-116 xenograft; experiment: HCT-116 tumour xenograft efficacy and toxicity; format: in vivo, Rag1−/− or NIH-III mice; conditions: QD×7, BEZ-235 10 mg/kg, A66 100 mg/kg
# Outline: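 HCT-116 xenografts from 5×10^6 cells s.c. in PBS, in SPF Rag1−/− or NIH-III mice. Once-daily i.p. dosing for 7 days from tumours of about 7 mm. Test compound in 20% hydroxypropyl-β-cyclodextrin; reference inhibitor at 10 mg/kg in 10% ethanol; vehicle controls. Caliper volumes by (L×w²)×π/6; daily weights; euthanasia if weight loss exceeded 20%.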
# [5] = test system: phosphorylation of Akt/PKB (Ser473, Thr308); experiment: Insulin-stimulated activation of Akt/PKB in cell lines, Western blotting; format: cell-based; conditions: for inhibition of insulin-stimulated phosphorylation of Akt/PKB Ser473 and Thr308: cell lines that lack the H1047R mutation, drug 15 min, then 500 nM insulin 5 min; for inhibition of insulin-stimulated activation of Akt/PKB: MCF7 cells
# Outline: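 Cells serum-starved overnight, then exposed to test compound or DMSO vehicle for 15 min and stimulated with 500 nM insulin for 5 min. Lysates separated by SDS/PAGE, 20 μg protein per lane except T47D, SK-OV-3 and MCF7, and Western blotted for Akt/PKB phosphorylation.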
# [6] = test system: panel of 110 protein kinases; experiment: Protein kinase profiling, panel of 110 protein kinases; format: biochemical; conditions: 10 μM, Supplementary Figure S1
# [7] = molecular target: p110γ (Homo sapiens, UniProt P48736); experiment: PI3K; format: biochemical; conditions: read-out: IC50 against p110γ; HTRF assay
# [8] = molecular target: p110α H1047R (Homo sapiens, UniProt P42336, H1047R); experiment: PI3K; format: biochemical; conditions: read-out: IC50 against p110α H1047R; HTRF assay
# [9] = test system: Akt/PKB activation in PTEN-deficient cell lines; conditions: cited from earlier work
# [10] = molecular target: p110α E545K (Homo sapiens, UniProt P42336, E545K); experiment: PI3K; format: biochemical; conditions: read-out: IC50 against p110α E545K; HTRF assay
# [11] = molecular target: p110δ (Homo sapiens, UniProt O00329); experiment: PI3K; format: biochemical; conditions: read-out: IC50 against p110δ; HTRF assay
# [12] = molecular target: p110α (Homo sapiens, UniProt P42336); experiment: PI3K; format: biochemical; conditions: read-out: IC50 against p110α; HTRF assay
# Chain of p110α (P42336 whole entry): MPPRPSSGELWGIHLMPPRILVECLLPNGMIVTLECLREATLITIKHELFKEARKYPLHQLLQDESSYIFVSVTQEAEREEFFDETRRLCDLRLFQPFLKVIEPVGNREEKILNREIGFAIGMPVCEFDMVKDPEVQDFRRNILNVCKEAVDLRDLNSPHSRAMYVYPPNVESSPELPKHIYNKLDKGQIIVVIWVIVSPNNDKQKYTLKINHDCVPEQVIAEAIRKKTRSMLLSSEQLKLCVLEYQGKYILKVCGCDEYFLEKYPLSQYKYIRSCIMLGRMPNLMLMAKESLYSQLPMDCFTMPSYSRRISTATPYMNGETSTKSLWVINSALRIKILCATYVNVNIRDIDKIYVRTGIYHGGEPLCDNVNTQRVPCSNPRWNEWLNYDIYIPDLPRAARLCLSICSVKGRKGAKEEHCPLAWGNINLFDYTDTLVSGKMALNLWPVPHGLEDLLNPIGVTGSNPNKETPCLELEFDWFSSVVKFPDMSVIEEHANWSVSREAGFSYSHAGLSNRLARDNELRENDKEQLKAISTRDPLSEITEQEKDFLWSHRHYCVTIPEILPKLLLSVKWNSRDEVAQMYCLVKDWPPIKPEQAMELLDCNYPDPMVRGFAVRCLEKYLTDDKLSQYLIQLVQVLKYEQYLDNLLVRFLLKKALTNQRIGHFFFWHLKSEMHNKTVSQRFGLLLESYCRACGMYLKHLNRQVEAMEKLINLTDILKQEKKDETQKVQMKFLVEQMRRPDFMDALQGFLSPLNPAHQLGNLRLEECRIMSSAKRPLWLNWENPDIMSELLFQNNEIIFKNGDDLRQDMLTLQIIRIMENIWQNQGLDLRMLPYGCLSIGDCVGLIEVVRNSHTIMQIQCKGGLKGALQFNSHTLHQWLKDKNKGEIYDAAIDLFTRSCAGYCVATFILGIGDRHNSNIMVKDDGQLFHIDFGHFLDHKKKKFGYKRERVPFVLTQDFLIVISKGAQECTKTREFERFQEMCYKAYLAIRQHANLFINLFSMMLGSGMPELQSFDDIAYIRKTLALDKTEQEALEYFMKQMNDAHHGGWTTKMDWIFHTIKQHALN
# Chain of p110α (P27986 whole entry partner): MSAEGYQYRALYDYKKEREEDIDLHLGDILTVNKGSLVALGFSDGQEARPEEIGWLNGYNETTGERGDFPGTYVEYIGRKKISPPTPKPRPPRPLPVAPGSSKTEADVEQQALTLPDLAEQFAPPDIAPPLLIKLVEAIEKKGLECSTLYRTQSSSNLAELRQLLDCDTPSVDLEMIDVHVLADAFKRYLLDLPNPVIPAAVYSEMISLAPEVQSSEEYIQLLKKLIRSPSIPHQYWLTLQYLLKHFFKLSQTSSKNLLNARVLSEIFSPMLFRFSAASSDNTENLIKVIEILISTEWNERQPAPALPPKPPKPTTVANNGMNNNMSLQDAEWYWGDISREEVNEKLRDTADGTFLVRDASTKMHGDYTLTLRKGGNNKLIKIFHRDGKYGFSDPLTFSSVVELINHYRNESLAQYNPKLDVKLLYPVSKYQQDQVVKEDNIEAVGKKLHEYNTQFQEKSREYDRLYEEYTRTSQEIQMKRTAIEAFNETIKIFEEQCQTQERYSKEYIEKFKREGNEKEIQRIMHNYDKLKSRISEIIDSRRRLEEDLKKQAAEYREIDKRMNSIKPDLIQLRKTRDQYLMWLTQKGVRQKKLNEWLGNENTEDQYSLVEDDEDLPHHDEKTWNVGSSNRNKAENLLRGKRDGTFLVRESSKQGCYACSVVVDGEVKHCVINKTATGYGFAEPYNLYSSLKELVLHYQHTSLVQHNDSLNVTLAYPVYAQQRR
# Chain of p110γ (P48736 whole entry): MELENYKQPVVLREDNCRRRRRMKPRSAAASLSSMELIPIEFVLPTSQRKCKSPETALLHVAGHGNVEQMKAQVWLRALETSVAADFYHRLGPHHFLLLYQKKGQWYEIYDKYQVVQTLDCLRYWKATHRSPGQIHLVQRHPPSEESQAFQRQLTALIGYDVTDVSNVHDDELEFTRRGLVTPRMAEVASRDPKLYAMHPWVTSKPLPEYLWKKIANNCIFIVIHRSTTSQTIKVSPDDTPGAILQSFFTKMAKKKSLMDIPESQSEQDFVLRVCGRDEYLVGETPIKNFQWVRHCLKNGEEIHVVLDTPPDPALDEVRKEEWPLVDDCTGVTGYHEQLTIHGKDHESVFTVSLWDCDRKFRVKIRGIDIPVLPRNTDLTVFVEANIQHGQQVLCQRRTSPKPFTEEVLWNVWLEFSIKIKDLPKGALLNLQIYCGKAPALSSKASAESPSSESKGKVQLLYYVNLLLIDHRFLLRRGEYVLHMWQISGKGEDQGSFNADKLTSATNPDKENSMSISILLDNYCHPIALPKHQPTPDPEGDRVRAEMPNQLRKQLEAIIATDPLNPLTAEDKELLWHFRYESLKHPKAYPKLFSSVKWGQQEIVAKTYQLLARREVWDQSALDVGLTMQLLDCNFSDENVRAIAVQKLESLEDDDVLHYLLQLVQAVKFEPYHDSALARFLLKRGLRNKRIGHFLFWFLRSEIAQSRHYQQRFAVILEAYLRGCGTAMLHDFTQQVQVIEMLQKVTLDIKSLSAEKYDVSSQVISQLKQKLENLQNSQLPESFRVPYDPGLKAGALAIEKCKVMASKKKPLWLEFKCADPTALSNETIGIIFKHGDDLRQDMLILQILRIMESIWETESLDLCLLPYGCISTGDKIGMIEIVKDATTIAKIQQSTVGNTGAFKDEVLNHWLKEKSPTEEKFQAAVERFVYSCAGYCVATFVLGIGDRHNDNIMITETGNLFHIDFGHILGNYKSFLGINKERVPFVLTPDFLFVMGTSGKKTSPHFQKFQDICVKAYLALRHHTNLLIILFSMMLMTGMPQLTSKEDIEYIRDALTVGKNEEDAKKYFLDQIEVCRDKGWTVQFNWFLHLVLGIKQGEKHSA
# Chain of p110α E545K (P42336 whole entry E545K): as the sequence (P42336 whole entry) above, with E545K counted along it
# Chain of p110α E545K (P27986 whole entry partner): as the sequence (P27986 whole entry partner) above
# Chain of p110α H1047R (P42336 whole entry H1047R): as the sequence (P42336 whole entry) above, with H1047R counted along it
# Chain of p110α H1047R (P27986 whole entry partner): as the sequence (P27986 whole entry partner) above
# Chain of p110δ (O00329 whole entry): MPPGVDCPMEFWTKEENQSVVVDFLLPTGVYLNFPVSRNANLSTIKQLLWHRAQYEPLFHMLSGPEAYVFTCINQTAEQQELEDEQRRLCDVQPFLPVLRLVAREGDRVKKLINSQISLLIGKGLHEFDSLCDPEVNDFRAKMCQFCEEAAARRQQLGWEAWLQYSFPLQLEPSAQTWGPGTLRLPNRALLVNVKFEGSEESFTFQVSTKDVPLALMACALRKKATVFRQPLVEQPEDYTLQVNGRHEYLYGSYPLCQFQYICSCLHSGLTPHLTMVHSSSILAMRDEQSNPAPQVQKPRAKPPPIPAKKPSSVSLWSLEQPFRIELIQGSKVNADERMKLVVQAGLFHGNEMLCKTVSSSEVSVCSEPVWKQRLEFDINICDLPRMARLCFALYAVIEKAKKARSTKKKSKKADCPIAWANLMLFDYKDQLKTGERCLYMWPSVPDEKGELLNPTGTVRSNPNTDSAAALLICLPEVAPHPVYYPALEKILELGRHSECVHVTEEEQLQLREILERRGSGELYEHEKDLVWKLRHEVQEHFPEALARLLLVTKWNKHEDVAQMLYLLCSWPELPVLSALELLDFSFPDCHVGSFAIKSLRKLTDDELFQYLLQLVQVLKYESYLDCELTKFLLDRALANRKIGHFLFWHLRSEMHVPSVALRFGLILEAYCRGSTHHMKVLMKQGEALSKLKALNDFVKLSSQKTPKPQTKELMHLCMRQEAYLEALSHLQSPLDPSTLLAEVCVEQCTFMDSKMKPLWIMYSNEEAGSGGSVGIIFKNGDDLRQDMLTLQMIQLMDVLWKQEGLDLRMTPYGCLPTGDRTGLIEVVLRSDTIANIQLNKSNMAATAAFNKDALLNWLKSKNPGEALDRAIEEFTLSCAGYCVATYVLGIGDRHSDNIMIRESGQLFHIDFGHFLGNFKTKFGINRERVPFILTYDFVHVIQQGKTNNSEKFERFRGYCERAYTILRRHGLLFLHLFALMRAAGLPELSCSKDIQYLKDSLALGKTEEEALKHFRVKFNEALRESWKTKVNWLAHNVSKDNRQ
# Chain of p110δ (P27986 whole entry partner): as the sequence (P27986 whole entry partner) above
smiles,measurement,setting,value
Cn1c(=O)n(-c2ccc(C(C)(C)C#N)cc2)c2c3cc(-c4cnc5ccccc5c4)ccc3ncc21 [BEZ-235],AUC,[1],7.33 µM·h
same,Cmax,[1],1860 nM
same,Tmax,[1],0.25 h
same,half-life,[1],2.73 h
same,effect on tumour volume / growth,[2]; U87MG xenograft,significantly reduced
same,BWL nadir (%),"[2]; U87MG, intraperitoneal",−8.4±5.4%
same,Number of deaths/n,"[2]; U87MG, intraperitoneal",0/5
same,body weight loss / tolerability,[3],moderate body weight loss
same,BWL nadir (%),[3]; intraperitoneal,−9.5±6.6%
same,Number of deaths/n,[3]; intraperitoneal,four and 4/7
same,BWL nadir (%),"[4]; HCT-116, intraperitoneal",−5.9±1.8%
same,Number of deaths/n,"[4]; HCT-116, intraperitoneal",0/7
same,effect on tumour volume,[4]; HCT-116 xenograft,had no effect
Cc1ccccc1-n1c(Cn2cnc3c(N)ncnc32)nc2cccc(C)c2c1=O [IC87114],inhibition of insulin-stimulated phosphorylation of Akt/PKB Ser473 and Thr308,[5],not inhibited
same,inhibitory effects on panel of 110 protein kinases,[6],do not have any major effects
O=c1cc(N2CCOCC2)oc2c(-c3ccccc3)cccc12 [LY294002],inhibition of phosphorylation of Akt/PKB Ser473 and Thr308,[5]; all cell lines tested,sensitive
same,inhibition of insulin-stimulated phosphorylation of Akt/PKB Ser473 and Thr308,[5],effective
Cc1ccc([N+](=O)[O-])cc1S(=O)(=O)N(C)/N=C/c1cnc2ccc(Br)cn12 [PIK-75],IC50,[7],33 nM
same,inhibition of insulin-stimulated activation of Akt/PKB,[5],partial inhibitory effect
same,inhibition of insulin-stimulated phosphorylation of Akt/PKB Ser473 and Thr308,[5],less effective
same,inhibitory effects on panel of 110 protein kinases,[6],inhibited a large number of protein kinases
Cc1cc(C(C)Nc2ccccc2)c2nc(N3CCOCC3)cc(=O)n2c1 (stereo not shown) [TGX-221],IC50,[8],> 1000 nM
same,concentration required to induce reduction in Akt/PKB activation,[9],2 µM
same,IC50,[7],> 1250 nM
same,inhibition of insulin-stimulated activation of Akt/PKB,[5],partial inhibitory effect
same,inhibition of insulin-stimulated phosphorylation of Akt/PKB Ser473 and Thr308,[5],not inhibited
same,IC50,[10],> 1000 nM
same,IC50,[11],130 nM
same,inhibitory effects on panel of 110 protein kinases,[6],do not have any major effects
same,IC50,[12],> 1000 nM
COC[C@H]1OC(=O)c2coc3c2[C@@]1(C)C1=C(C3=O)[C@@H]2CCC(=O)[C@@]2(C)C[C@H]1OC(C)=O [wortmannin],inhibition of insulin-stimulated phosphorylation of Akt/PKB Ser473 and Thr308,[5],effective
